Data published in paper PMC5614578 (Biochemistry and Biophysics Reports, 2017).
“Also recorded” adds a separate entry of the source. Like-named read-outs stand apart in the source and are kept apart here.

Key:
[1] = biological target: T1, System xC^- cystine/glutamate antiporter (SXC) (Rattus norvegicus, UniProt A0A8I6AB70); test: LPS-induced glutamate release from primary microglia; type: cell-based; conditions: for Inhibition of LPS-induced glutamate release (result in words): LPS-treated rat primary microglia
T1 sequence (A0A8I6AB70 1-502): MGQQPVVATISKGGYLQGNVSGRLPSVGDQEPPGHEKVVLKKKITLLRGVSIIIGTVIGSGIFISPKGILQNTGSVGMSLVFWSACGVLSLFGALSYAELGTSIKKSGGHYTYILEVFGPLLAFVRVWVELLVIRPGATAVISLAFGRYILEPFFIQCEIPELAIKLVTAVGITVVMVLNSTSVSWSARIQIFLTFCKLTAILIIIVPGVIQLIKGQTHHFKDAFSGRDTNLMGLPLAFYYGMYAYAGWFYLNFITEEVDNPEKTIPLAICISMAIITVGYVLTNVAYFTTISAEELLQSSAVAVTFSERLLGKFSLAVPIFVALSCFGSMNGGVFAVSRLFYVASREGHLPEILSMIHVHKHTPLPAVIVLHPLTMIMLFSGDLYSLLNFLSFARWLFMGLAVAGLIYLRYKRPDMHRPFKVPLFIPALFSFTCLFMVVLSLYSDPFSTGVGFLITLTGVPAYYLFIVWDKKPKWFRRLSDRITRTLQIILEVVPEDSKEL
T1 sequence (Q794F9 whole entry partner): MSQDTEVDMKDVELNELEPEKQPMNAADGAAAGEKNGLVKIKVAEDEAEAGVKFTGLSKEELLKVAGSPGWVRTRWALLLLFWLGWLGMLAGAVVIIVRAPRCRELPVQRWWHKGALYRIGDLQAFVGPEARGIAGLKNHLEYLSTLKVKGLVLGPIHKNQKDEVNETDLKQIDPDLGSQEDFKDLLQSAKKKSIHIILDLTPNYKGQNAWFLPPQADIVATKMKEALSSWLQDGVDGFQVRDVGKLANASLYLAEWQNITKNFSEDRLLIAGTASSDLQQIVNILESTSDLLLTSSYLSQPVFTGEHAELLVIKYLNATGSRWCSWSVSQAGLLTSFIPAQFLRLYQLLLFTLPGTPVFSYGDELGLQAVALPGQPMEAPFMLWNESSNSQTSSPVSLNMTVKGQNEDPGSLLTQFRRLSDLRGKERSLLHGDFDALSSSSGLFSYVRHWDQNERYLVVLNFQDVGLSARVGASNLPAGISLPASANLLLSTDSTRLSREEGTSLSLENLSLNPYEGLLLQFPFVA
Procedure, shortened: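 Rat primary microglia were taken from 14–21-day mixed glial cultures of 1–2-day pup brains by shaking at 200 rpm for 2 h at 37 °C. Cells were plated at 50,000/well on poly-D-Lys and switched after 24 h to serum-free, phenol red-free DMEM with 2 mM glutamine and 0.2 mM cystine. Test compound (8 concentrations, 10 pM–100 μM, 0.1% DMSO final, duplicate or triplicate) was added 15 min before 1 μg/ml LPS for 24 h. Extracellular glutamate was read by enzyme-coupled Amplex UltraRed fluorescence against a glutamate standard curve, with cell-free counter-screens.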

[2] = biological target: T1, System xC^- cystine/glutamate antiporter (SXC); test: [14C]-cystine uptake by LPS-activated primary microglia; type: cell-based
Procedure, shortened: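 Microglia were exposed for 24 h to HBSS or LPS (in HBSS) in DMEM with 0.2 mM cystine. An aliquot of that medium was checked for glutamate release to confirm activation. Medium was then replaced and uptake was measured over 15 min in EBSS with [¹⁴C]-cystine tracer (45 μCi/μmol, 10 μM), with LPS ± test compound. Specific uptake was obtained by subtracting a background control. Values average at least four determinations.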

[3] = test system: ferroptosis; conditions: read-out: EC50 for induction of ferroptosis; cited from earlier work
[4] = biological target: T1, System xC^- cystine/glutamate antiporter (SXC); conditions: 1 mM; used for background control; stated as known, no reference given; cited from earlier work
[5] = test system: rat primary microglia; type: cell-based; conditions: 24 h treatment; Pam3CSK4 10 µg/ml, poly I:C 50 µg/ml, Tat 1 µM, LPS 1 µg/ml
Procedure, shortened: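 Primary microglia were isolated from neonatal rat mixed glial cultures by shaking and kept in serum-free, phenol red-free DMEM with 2 mM glutamine and 0.2 mM cystine. Cells were stimulated for 24 h with the activator. Extracellular glutamate was quantified by enzyme-coupled Amplex UltraRed fluorescence against a standard curve, linear over 0.5–64 μM glutamate.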

| Molecule | Inhibition of LPS-induced glutamate release (result in words) [1] | Inhibition of cystine uptake (result in words) [2] | further results |
| --- | --- | --- | --- |
| CC(C)Oc1ccccc1-n1c(CN2CCN(C(=O)COc3ccc(Cl)cc3)CC2)nc2ccccc2c1=O [13MEW76] | did not affect inhibitory activity | – | – |
| CCOc1ccccc1-n1c(C(C)N2CCN(C(=O)COc3ccccc3)CC2)nc2ccccc2c1=O (stereo not shown) [35MEW13] | abolished inhibitory activity | – | – |
| CCOc1ccccc1-n1c(C(C)N2CCN(C(C)=O)CC2)nc2ccccc2c1=O (stereo not shown) [Erastin A8] | abolished inhibitory activity; also recorded: inactive | inactive | – |
| N[C@@H](C(=O)O)c1ccc(C(=O)O)cc1 [R-4CPG] | failed to inhibit | failed to inhibit | Inhibition of cystine uptake (result in words) ([2]; listed as (R)-4-CPG): did not inhibit; Inhibition of LPS-induced glutamate release (result in words) ([1]; listed as (R)-4-CPG): did not inhibit |
| N[C@H](C(=O)O)c1ccc(C(=O)O)cc1 [S-4CPG, (S)-4-carboxyphenyl glycine] | blocked | blocked | – |
| CCOc1ccccc1-n1c(C(C)N2CCN(C(=O)COc3ccc(Cl)cc3)CC2)nc2ccccc2c1=O (stereo not shown) [erastin] | blocked | blocked | EC50 [3]: 1200 nM; EC50 [1]: 130 ± 40 nM |
| O=C(O)c1cc(/N=N/c2ccc(S(=O)(=O)Nc3ccccn3)cc2)ccc1O [sulfasalazine] | blocked | blocked | Inhibition of SXC activity (result in words) [4]: completely inhibit |
| polyinosinic: polycytidylic acid [poly I:C] | – | – | Induction of glutamate release (result in words) [5]: Significant glutamate release |
| HIV-1 Tat1–86 protein: HIV-1 Tat1–86 protein obtained from Diatheva, microglia activator (protein, UniProt P04608 1-86, looked up) Protein Tat: MEPVDPRLEPWKHPGSQPKTACTNCYCKKCCFHCQVCFITKALGISYGRKKRRQRRRAHQNSQTHQASLSKQPTSQPRGDPTGPKE | – | – | Induction of glutamate release (result in words) [5]: Significant glutamate release |
